Screening results: PubChem BioAssay, several laboratories
Runt-SMMHC FRET = inhibitors of RUNX1 Runt–CBFb-SMMHC binding, primary screen, biochemical, FRET, Cerulean-Runt, Venus-CBFb-SMMHC, uHTS; Cerulean-Runt/Venus-CBFb-SMMHC FRET ratio 530/480, 1 h; hit rate 0.74% among 220,000; inhibition, % at 20 µM;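 active = mean inhibition across duplicate retests at 20 µM reaching about 50%, limit read from the data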;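 also: 0% = DMSO wells and 100% = wells with excess untagged CBFb-SMMHC; inhibitors lower the FRET ratio by blocking Runt binding to CBFb-SMMHC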
CaV13 ICDI inh = Primary screen for inhibitors of IQ motif and Ca2+-dependent inactivation inhibitor domain binding in CACNA1D, Förster resonance energy transfer in living cells, …. HEK cells, CFP/YFP FRET ICDI-IQ, plate reader, 10 min; percent FRET-ratio fall versus neutral wells. hit rate 0.098% among 340,000. inhibition, % at 12.3 µM. AID 743397;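 active = mean replicate inhibition of at least 30% and at least 1% of replicates passing that level; inconclusive = only one of the two criteria is met; inactive = neither criterion is met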;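 also: 0% = median of the neutral control wells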
Runt-CBFb FRET = inhibitors of RUNX1 Runt–CBFb binding, primary screen, biochemical, FRET, Cerulean-Runt, Venus-CBFb, uHTS; Runt-related transcription factor 1 (Homo sapiens) + Core-binding factor subunit beta …; Cerulean-Runt/Venus-CBFb FRET ratio 530/480, 1 h; inhibition, % at 20 µM; hit rate 0.46% among 220,000; AID 1496, 2009;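 active = inhibition over about 50% at 20 µM in the single-dose screen, limit read from the data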;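 also: 0% = DMSO wells and 100% = excess unlabeled CBFb competitor control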
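Assay system: Cerulean-Runt domain / Medium: Tris 50 mM pH 7.5, KCl, K2SO4, 0.01% BSA / Timing: protein complex preformed 1 h, compound exposure 1 h, room temperature, dark / Measured by: FRET, excitation 422 nm, emission at 530 and 480 nm / Evaluation: loss of energy transfer signal / Control set: 5 µM unlabeled CBFb as full-inhibition high control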
Hck Nef HTS = inhibitors of Nef-activated human Hck kinase, primary screen, biochemical, Z-Lyte FRET, 384-well, Hck-YEEI; Recombinant Hck-YEEI plus Nef, Z-Lyte FRET kinase assay; inhibition, % at 20 µM; hit rate 0.68% among 220,000; Tyrosine-protein kinase HCK (Homo sapiens), P08631; AID 463187, 2010;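 active = Hck-Nef kinase inhibition above about 50%, limit read from the data; inactive = inhibition below that limit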;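 also: 0% = DMSO with Hck plus Nef and 100% = Hck alone without Nef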
Target sequence (P08631 whole entry, looked up): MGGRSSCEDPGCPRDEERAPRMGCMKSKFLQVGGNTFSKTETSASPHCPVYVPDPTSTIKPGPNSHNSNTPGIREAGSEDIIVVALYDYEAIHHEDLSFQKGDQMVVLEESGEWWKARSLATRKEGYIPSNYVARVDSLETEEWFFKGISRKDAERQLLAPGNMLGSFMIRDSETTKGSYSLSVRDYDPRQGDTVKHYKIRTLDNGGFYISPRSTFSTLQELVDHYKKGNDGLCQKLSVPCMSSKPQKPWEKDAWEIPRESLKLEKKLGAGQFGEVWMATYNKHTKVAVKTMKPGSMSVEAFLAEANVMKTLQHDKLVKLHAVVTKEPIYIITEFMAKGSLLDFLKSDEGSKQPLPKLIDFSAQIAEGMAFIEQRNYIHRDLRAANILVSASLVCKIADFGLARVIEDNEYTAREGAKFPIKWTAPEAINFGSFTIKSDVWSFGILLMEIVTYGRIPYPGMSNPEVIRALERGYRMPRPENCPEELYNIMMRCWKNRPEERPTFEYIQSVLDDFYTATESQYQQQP
RanGTP-Imp inh = inhibitors of RanGTP-importin-beta interaction, primary screen, biochemical, FRET, CFP-Ran, YFP-importin-beta, homogeneous | inhibition, % (no concentration beside the values) | cell-free CFP-Ran/YFP-importin-beta FRET ratio | hit rate 1.1% among 300,000 | Ran GTPase (GTP-bound) - importin-beta complex | AID 2216, 2009;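 active = more than half of the replicate wells show a fall in the fluorescence ratio signal beyond about 16%, limit read from the data, passing the limit was not always enough; inconclusive = exactly half of the replicate wells pass the set limit; inactive = fewer than half of replicates pass the limit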;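 also: 0% = DMSO wells and 100% = Ran loaded with GDP instead of GTP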
Hck-Nef confirm = retest of Hck:Nef kinase inhibitor hits, confirmation, biochemical, Z-Lyte FRET, 384-well, p-Tyr peptide counterscreen; shares compounds with Hck Nef HTS; Recombinant Hck-YEEI:Nef, Z-Lyte FRET kinase assay; calls only at 10 µM; hit rate 28% among 1,300; AID 463188, 2010;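 active = average inhibition of at least 50%, with Z-scores no higher than 3 in both the phospho-tyrosine peptide and fluorescence counterscreens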
The depositor's hits bear a star; i = inactive; ? = inconclusive; / = not tested or not shown; + = active, no number. Compounds with a hit are over-represented: about 1.5% of the library has one in this group of screens.

SMILES | Runt-SMMHC FRET | CaV13 ICDI inh | Runt-CBFb FRET | Hck Nef HTS | RanGTP-Imp inh | Hck-Nef confirm
C[C@@H]1CN=C2N(CCNC(=O)CCC3CCCCC3)[C@H](Cc3ccc(O)cc3)CN21 | 5 | -12 | 3 | -10 | -2 | /
N#CC1=C(N)SC(N)=C(C#N)C1c1ccnc2ccccc12 | 20 | / | 20 | 1 | 23* | /
COc1ccccc1CN(Cc1nc2ccccc2c(=O)[nH]1)S(=O)(=O)c1ccc2ccccc2c1 | -2 | -6 | 0 | 110* | 7 | i
COc1ccc(OCC(=O)Nc2nc3ccc(NC(C)=O)cc3s2)cc1 | -1 | -3 | 1 | 51* | -4 | i
O=C(c1c[nH]c(C(=O)C(Cl)(Cl)Cl)c1)c1ccccc1Br | 0 | -7 | 0 | 79* | 0 | i
COc1ccc(C(=O)NNC(=O)Cn2nc(C)cc2C)cc1S(=O)(=O)N1CCOCC1 | / | -5 | / | / | / | /
COc1ccccc1C(=O)Oc1ccc2c(c1)O/C(=C\c1ccncc1)C2=O | -216 | -119 | -369 | 76* | -189 | +
COc1ccc(NC(=O)CSc2c(C)nn(-c3nnc(C)c(=O)[nH]3)c2C)cc1 | 3 | / | 2 | 108* | -1 | i
Cc1ccc(CN2CCN(C(=O)/C=C/[C@H]3O[C@@H](n4cc(C)c(=O)[nH]c4=O)C[C@@H]3O)CC2)cc1 | / | -3 | / | / | / | /
Cn1c(=O)[nH]c(=O)c2c1nc(N1CCN(CCO)CC1)n2Cc1ccccc1Cl | / | -4 | / | / | 0 | /
O=C(N/N=C\c1ccc(F)cc1)c1ccc(Cn2cc(Br)c([N+](=O)[O-])n2)o1 | 3 | -5 | 0 | 62* | 5 | +
Cc1c(Cl)cccc1NC(=O)CN1CCC(C(O)(c2ccccc2)c2ccccc2)CC1 | -1 | -11 | 2 | -2 | 6 | /
CCOC(=O)c1c(C2CCN(C(=O)OCC)CC2)nc2ccccn12 | 2 | -6 | 0 | 1 | -3 | /
NC(=O)c1c(NC(=O)Cn2nc(C(=O)O)c3ccccc3c2=O)sc2c1CCC2 | 1 | -1 | -2 | 91* | ? | i
c1cc2c3c(cccc3c1)C(N1CCCCC1)=N2 | -61 | / | -17 | 1 | 4 | /
O=C1/C(=C/c2ccco2)CCc2ccccc21 | 5 | -4 | 13 | 100* | 2 | i
Cc1cccc2c(SCC(=O)NCC3CCCO3)nc(-c3ccc(F)cc3)nc12 (stereo unspecified) | 0 | -8 | 1 | 88* | 0 | i
Cc1ccc(-c2[nH]ncc2/C=N/n2c(C)nc3ccccc3c2=O)cc1 | -1 | -4 | -2 | 60* | 0 | i
C=CCNC(=O)CC1C(=O)NCCN1Cc1c(F)cccc1Cl (stereo unspecified) | / | 4 | / | 28 | 2 | /
CC(=O)n1c2c(c3ccccc31)OC(N)=C(C#N)C2c1ccc(C(C)C)cc1 (stereo unspecified) | -7 | -11 | -7 | 2 | 31* | /
C[N+](C)(CCOc1ccccc1)Cc1ccccc1 | / | -6 | / | / | / | /
Oc1ccc(/C=N/Nc2cc(N3CCCC3)nc(N3CCCC3)n2)cc1 | -1 | -5 | 2 | 0 | 86* | /
O=C(CNC(=O)OCc1ccccc1)Oc1ccc2ccc(=O)oc2c1 | / | -18 | / | / | 13 | /
Nc1ccc(-c2nc3ccc(N)cc3s2)cc1 | 45 | -7 | 21 | 61* | -6 | i
Cc1ccc(-c2nn(-c3ccccc3)cc2C=C2C(=O)CC(C)(C)CC2=O)cc1 | 29 | -5 | / | 1 | 0 | /
SMILES | Runt-SMMHC FRET | CaV13 ICDI inh | Runt-CBFb FRET | Hck Nef HTS | RanGTP-Imp inh | Hck-Nef confirm
CCN(Cc1ccccc1)c1ccc(/C=C(\C#N)c2ccccn2)cc1 | -59 | -2 | -125 | -1 | 6 | /
c1ccc(CCNc2nc3ccccc3n3nnnc23)cc1 | 3 | -3 | 4 | -2 | 6 | /
C/C(=N\NC(=O)c1cccc(N/N=C(\C)c2cc(O)ccc2O)c1)c1cc(O)ccc1O | -9 | -17 | 6 | 57* | ? | i
COc1ccc(C2=NOC(C(=O)Nc3cc(C)nn3-c3ccccc3)C2)cc1OC (stereo unspecified) | 0 | -5 | -1 | 0 | -3 | /
CCOC(=O)C1CCN(C(=O)CN2C(=O)C(C(C)C)Oc3ccccc32)CC1 (stereo unspecified) | / | -5 | / | / | 7 | /
COc1cccc(N2C(=O)[C@H]3C(C(=O)c4cnccn4)=NN[C@H]3C2=O)c1 | -8 | -20 | 1 | 26 | -1 | /
Nc1c(Cl)ncnc1N/N=C/c1ccc(O)cc1 | -3 | -16 | 9 | 52* | 0 | i
COc1ccc(C2c3ccc(O)cc3Oc3ncn(CC(C)C)c(=N)c32)cc1 (stereo unspecified) | 62* | 0 | 41 | -8 | 13 | /
N#C/C(=C\c1c(Cl)cccc1Cl)c1nc2ccccc2[nH]1 | -2 | -4 | 1 | -13 | 8 | /
Cc1cc(C)c2c(N)c3ccccc3nc2n1 | 78* | -1 | 11 | 53* | 135* | i
Cc1ccsc1/C=C1\Oc2cc(O)ccc2C1=O | / | -27 | / | / | / | /
C=CCN=c1scc(-c2ccco2)n1/N=C/c1ccc(O)c(O)c1O | 35 | -3 | 47 | 56* | 5 | i
C=CCOc1ccc(/C=C2\SC(=S)N(C(C(=O)O)c3ccccc3)C2=O)cc1 (stereo unspecified) | -24 | -4 | -24 | 51* | -2 | +
Cc1ccccc1NC(=S)NCc1ccc2c(c1)cc(C)n2C | 3 | -5 | -11 | -4 | ? | /
Cc1ccc(C(=O)NC(=S)NNC(=O)c2cccc([N+](=O)[O-])c2)cc1 | / | -3 | / | / | 6 | /
CC1=C(C(=O)N(C(C)C)C(C)C)CC(CC(=O)NC2CC2)C(=O)N1Cc1ccc(F)cc1 (stereo unspecified) | / | -6 | / | / | / | /
Cc1cc(/C=C2\SC(=Nc3ccc(F)cc3)NC2=O)c(C)n1-c1ccc(S(N)(=O)=O)cc1 | 6 | -2 | 5 | 65* | ? | +
